Laboratory results: PubChem BioAssay AID1496 (Sanford-Burnham Center for Chemical Genomics, 2009)
In all, about 220,000 compounds went through this assay and about 990 (0.45%) were called active. The full list was thinned out, with actives kept by preference. Unmarked numbers belong to inactive results.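 The calls were made as follows: active = inhibition over about 50% at 20 µM in the single-dose screen (limit read from the data); inactive = the rest.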

biological target: Runt-related transcription factor 1 (Homo sapiens) + Core-binding factor subunit beta (Homo sapiens) (UniProt Q01196+Q13951); test: inhibitors of RUNX1 Runt–CBFb binding, primary screen, biochemical, FRET, Cerulean-Runt, Venus-CBFb, uHTS (AID 1496); settings: Cerulean-Runt/Venus-CBFb FRET ratio 530/480, 1 h; at 20 µM; active compounds read high;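 also: 0% = DMSO wells and 100% = excess unlabeled CBFb competitor control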
Method in brief: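 test system = Cerulean-Runt domain fusion protein, energy donor | probe or stimulus = Venus-CBFb binding partner, 100 nM | incubation = two 1 h room-temperature incubations shielded from light | detection = fluorescence energy transfer, 422 nm excitation, 530/480 nm emission | measure = loss of energy transfer signal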

Sequence of Runt-related transcription factor 1 (Homo sapiens) + Core-binding factor subunit beta (Homo sapiens) (Q01196 whole entry, looked up, the tested form may be a part): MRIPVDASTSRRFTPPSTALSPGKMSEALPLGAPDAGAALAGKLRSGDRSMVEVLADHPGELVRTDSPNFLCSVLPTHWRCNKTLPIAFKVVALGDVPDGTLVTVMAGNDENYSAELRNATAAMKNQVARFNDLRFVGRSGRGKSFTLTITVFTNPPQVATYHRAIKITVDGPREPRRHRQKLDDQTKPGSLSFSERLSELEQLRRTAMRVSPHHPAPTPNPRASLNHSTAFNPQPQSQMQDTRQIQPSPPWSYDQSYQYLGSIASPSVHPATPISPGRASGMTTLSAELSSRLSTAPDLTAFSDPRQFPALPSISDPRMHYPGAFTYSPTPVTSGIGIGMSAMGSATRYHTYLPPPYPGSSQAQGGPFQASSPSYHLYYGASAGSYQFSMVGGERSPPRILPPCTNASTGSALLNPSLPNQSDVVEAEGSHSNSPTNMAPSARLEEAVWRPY
Sequence of Runt-related transcription factor 1 (Homo sapiens) + Core-binding factor subunit beta (Homo sapiens) (Q13951 whole entry, looked up, the tested form may be a part): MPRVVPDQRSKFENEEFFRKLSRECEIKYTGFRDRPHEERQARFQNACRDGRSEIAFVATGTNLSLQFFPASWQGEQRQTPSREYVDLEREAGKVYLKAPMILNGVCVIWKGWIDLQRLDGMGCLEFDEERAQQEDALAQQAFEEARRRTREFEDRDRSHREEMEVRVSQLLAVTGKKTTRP

SMILES	inhibition
CCOc1ccccc1C1C(C(=O)OC)=CN(C)C=C1C(=O)OC	9.9%
Cc1cccc(N2C(=O)c3cccnc3C2=O)c1	-2.4%
Cc1cc(F)ccc1NC(=O)C(C)n1c2ccccc2c2nc(=O)cc(C)n21 (stereo not drawn)	1.5%
O=C1[C@@H]2C(c3cccnc3)=NO[C@@H]2C(=O)N1c1ccc(Cl)cc1Cl	9%
Cc1noc(C)c1COC(=O)COc1ccc(-c2ccccc2)cc1	-2.6%
COc1cccc2sc(NNC(=O)c3nc4ccccc4s3)nc12	32.7%
CCCS(=O)(=O)N1CCCC(C(=O)NCc2ccco2)C1 (stereo not drawn)	71.8% (active)
COc1ccc(CCn2c(=N)c(C(=O)NCc3ccco3)cc3c(=O)n4cccc(C)c4nc32)cc1	107% (active)
CCN1/C(=C/C(=S)Nc2ccccc2)Sc2ccccc21	59.1% (active)
O=C(O)c1ccccc1OCc1ccccc1Cl	2.6%
O=C(Cc1cccc2ccccc12)NNC(=O)Nc1ccc(Cl)cc1	1.3%
O=C(CCN1c2ccccc2Sc2ccccc21)Nc1ccccc1	0.8%
O=S(=O)(NC(=S)Nc1ccccc1)c1ccc(F)cc1	26.8%
CS(=O)(=O)N(CC(O)Cn1c2ccccc2c2ccccc21)c1cccc2ccccc12 (stereo not drawn)	-3.3%
N/C(=N\OC(=O)Nc1ccccc1)c1ccno1	0.1%
CSc1nnc(-c2ccncc2)n1CCCN1CCCC1=O	-5.5%
CCn1c(=N)c(C(=O)NCCCOC)cc2c(=O)n3cccc(C)c3nc21	19.3%
NCCCCCC(=O)N/N=C/c1ccc2nccnc2c1	0.4%
CC(C)Cn1c(CCC(=O)O)ccc1-c1cccs1	65.6% (active)
CCOC(=O)c1c(NC(=S)Nc2ccccc2)sc2c1CCN(C)C2	66.5% (active)
C#CCOCCOCCOCCNc1nc(N2CCN(C(=O)[C@H](CCC(=O)O)n3cc(C(N)CO)nn3)CC2)nc(N2CCN(C(=O)[C@H](CCCCN)n3cc(C(N)[C@H](C)CC)nn3)CC2)n1 (stereo partly drawn)	0.2%
COc1ccc(Cl)cc1CSc1ncn[nH]1	-0.7%
COc1ccccc1C1CCN(c2ccc([N+](=O)[O-])cn2)CC1	0.4%
CCCN(c1ccc(C)cc1)c1nc(=O)c2cccnc2s1	0.8%

SMILES	inhibition
Cc1ccc(S(=O)(=O)Nc2ccc3ncccc3c2)cc1	-1.3%
Cn1c(C(=O)O)ccc1S(=O)(=O)N(Cc1ccccc1)Cc1ccccc1	0.9%
CCn1c(SCC(=O)N/N=C/c2ccncc2)nc2ccccc21	-0.7%
O=C(Nc1nnc(CCN2CCCCC2)s1)c1cccc(Cl)c1	2.2%
NC(=O)c1c(NC(=O)CSc2nc(N)cc(=O)[nH]2)sc2c1CCCC2	0.4%
CCNc1nc(NCC)nc(N/N=C/c2ccc(O)c(OC)c2)n1	10%
COc1cc(COCC(O)CN2CCN(Cc3ccc4c(c3)OCO4)CC2)cc(OC)c1OC (stereo not drawn)	-1%
Cc1ccc(-n2c(N)c(C(=O)N3CCOCC3)sc2=S)c(C)c1	40.6%
CCOC(=O)c1ccc(N=C2SC(C(=O)NC)CC(=O)N2CCc2ccccc2)cc1 (stereo not drawn)	-3%
Cc1ccc(-c2nc3ccccc3[nH]c2=O)cc1	1.4%
CCOc1ccc2nc(N3CCCN(C(=O)Nc4ccccc4C)CC3)c(C#N)cc2c1	29.2%
COc1ccc(N2CCN(C(=O)CSc3nc4cc(OC)c(OC)cc4cc3C#N)CC2)cc1	12.5%
O=c1cc(CN2CCN(S(=O)(=O)/C=C/c3ccccc3)CC2)c2ccc(O)cc2o1	74.1% (active)
N#Cc1c(N)n(CCOC(=O)c2ccc(Cl)cc2)c2nc3ccccc3nc12	59% (active)
Fc1cccc(Cl)c1CSc1ccc(-c2ccco2)nn1	40.3%
COc1cccc(Nc2nc(N)c([N+](=O)[O-])c(NCc3ccco3)n2)c1	0.2%
Cc1cccn2c(=O)c3cc(C(=O)N4COCC4(C)C)n(C)c3nc12	-1.7%
O=C1c2ccccc2S(=O)(=O)N1CC(O)Cn1c2ccccc2c2ccccc21 (stereo not drawn)	-0.7%
CCC(=O)/C=C1\Sc2ccccc2N1CC	1.3%
OCCN1CCN(C(=S)c2ccc(-c3ccccc3)cc2)CC1	53.6% (active)
COc1ccc(CCNC(=O)CCn2c(=O)c3ccccc3n(CC(=O)NCC3CCCO3)c2=O)cc1OC (stereo not drawn)	-1.8%
CCCn1c(=NC(C)=O)c(C(=O)OCC)cc2c(=O)n3ccccc3nc21	101% (active)
Cc1ccc(-c2cn3cc([N+](=O)[O-])ccc3n2)cc1	67.1% (active)
CCn1cnc2scc(-c3ccc(C)c(C)c3)c2c1=O	0.4%
